The values below come from ChEMBL document CHEMBL4715825, “Synthesis and biological evaluations of marine oxohexadecenoic acids: PPARα/γ dual agonism and anti-diabetic target gene effects” (Eur J Med Chem, 2018).

Each structure is given as a SMILES string. Activity calls are given as the source filed them. The rule behind the calls is not given here.

For assay [1], the target named is T1, Peroxisome proliferator-activated receptor gamma (Homo sapiens) (UniProt P37231).
T1 sequence (whole entry): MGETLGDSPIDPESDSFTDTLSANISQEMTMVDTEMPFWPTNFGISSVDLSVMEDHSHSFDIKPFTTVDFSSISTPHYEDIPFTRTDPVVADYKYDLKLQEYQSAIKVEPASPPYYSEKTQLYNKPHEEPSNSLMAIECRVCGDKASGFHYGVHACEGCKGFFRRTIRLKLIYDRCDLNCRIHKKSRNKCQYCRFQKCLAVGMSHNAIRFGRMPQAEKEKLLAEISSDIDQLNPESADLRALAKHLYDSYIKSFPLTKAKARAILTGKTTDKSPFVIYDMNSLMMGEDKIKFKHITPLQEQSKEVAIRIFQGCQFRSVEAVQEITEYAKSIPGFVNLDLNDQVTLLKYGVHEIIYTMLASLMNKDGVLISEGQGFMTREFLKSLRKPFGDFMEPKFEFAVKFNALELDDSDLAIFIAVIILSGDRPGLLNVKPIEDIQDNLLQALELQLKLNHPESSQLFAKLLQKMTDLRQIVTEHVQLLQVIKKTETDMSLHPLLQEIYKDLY
The experiment in a line: Agonist activity at recombinant human PPARgamma LBD (205 to 505 residues) expressed in African green monkey COS-1 cells at 25 to 50 uM incubated for 18 hrs by luciferase reporter gene assay. It is filed as cell-based. The note with it: filed as agonist, dose 25-50 µM. The essentials:
(§1)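 Transient Gal4 one-hybrid assay in COS-1 cells (7×10^4 per well), transfected 24 h after seeding. Plasmids were Gal4-DBD fused to the human nuclear receptor LBD, a 5×UAS-SV40 luciferase reporter and pRL-CMV Renilla control. Ligand in DMSO (final 0.1%) was added 5 h post-transfection. Dual-luciferase activity was read after 18 h, expressed as RLU, from three biological replicates in quadruplicate.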
A general note: Reporter assays use an easily measured gene product as a stand-in for the process of interest.

Assay [2] has as its target T2, Oxysterols receptor LXR-beta (Homo sapiens) (UniProt P55055).
T2 sequence (whole entry): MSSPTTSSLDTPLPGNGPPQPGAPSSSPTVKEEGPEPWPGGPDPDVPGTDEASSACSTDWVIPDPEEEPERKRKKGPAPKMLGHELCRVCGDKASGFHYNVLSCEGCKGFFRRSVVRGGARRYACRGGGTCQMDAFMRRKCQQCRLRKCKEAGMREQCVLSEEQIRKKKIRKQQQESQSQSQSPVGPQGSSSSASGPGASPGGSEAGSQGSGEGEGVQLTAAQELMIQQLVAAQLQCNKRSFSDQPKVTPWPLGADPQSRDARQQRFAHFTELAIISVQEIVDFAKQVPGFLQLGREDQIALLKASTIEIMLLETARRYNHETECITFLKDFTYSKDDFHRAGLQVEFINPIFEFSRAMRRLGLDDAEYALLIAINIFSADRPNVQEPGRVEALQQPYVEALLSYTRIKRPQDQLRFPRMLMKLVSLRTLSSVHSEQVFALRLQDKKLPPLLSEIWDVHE
The assay can be described thus: Agonist activity at recombinant human LXRbeta LBD (155 to 461 residues) expressed in African green monkey COS-1 cells at 25 to 50 uM incubated for 18 hrs by luciferase reporter gene assay. Format: cell-based. The note with it: dose 25-50 µM. The method in brief: as §1

The target in assay [3] is T3, Peroxisome proliferator-activated receptor alpha (Homo sapiens) (UniProt Q07869).
T3 sequence (whole entry): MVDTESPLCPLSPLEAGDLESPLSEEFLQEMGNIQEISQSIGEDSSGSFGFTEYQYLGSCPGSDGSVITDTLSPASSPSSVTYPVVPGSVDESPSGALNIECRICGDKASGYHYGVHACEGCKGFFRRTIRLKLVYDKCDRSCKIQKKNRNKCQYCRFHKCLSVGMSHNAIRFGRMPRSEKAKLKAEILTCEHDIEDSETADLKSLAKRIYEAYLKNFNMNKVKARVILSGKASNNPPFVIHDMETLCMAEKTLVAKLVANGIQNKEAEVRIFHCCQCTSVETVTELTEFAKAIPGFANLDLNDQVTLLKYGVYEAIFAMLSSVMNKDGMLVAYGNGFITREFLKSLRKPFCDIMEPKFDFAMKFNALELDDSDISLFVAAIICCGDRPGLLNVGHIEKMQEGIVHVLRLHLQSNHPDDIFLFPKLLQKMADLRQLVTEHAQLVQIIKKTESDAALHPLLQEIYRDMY
The experiment in a line: Agonist activity at human PPARalpha in human HuH-7 cells assessed as increase in CPT1A gene expression at 50 uM incubated for 24 hrs by SYBR-green based qPCR analysis. It is filed as cell-based. The note with it: filed as agonist. The essentials:
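Cells were seeded at 2×10^5 per well and treated 24 h later with compound in DMSO (final 0.1%). The next day, cells were washed and scraped into RLT buffer. RNA was isolated, and target gene mRNA was quantified by SYBR-green qPCR with specific primers.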
On the technique in general: Quantitative PCR measures a nucleic acid by following its amplification.

Assay [4] has as its target T3, Peroxisome proliferator-activated receptor alpha (Homo sapiens). The experiment in a line: Agonist activity at human PPARalpha in 8 day differentiated human SGBS cells assessed as increase in ANGPTL4 gene expression at 25 uM incubated for 24 hrs by SYBR-green based qPCR analysis. The note with it: filed as agonist. It is filed as cell-based. The essentials: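 SGBS preadipocytes were seeded at passage P6-P8 and grown to confluence. They were differentiated for 4 days in Quickdiff (3FC plus dexamethasone, IBMX and rosiglitazone), then kept in 3FC with medium renewed every fourth day. On day 8, cells were stimulated for 24 h in 3FC with compound:BSA or rosiglitazone. SYBR-green qPCR used gene-specific primers. Data are mean ± SEM of three biological replicates in duplicate.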

Assay [5] has as its system SGBS. The experiment in a line: Induction of adipogenesis in 8 day differentiated human SGBS cells assessed as increase in FABP4 mRNA expression at 25 uM measured upto 12 days by qRT-PCR analysis. Format: functional, cell-based. The note with it: time day <=12. The essentials:
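SGBS cells were grown to confluence (day 0). Quickdiff medium was supplemented with compound or rosiglitazone for 4 days, followed by 3FC medium. DMSO or DMSO:BSA served as control. RNA was harvested on days 0, 4, 8 and 12, and expression was measured by SYBR-green qPCR. Data are mean ± SEM of at least three biological replicates in duplicate.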

The test system of assay [6] is SGBS. The assay can be described thus: Effect on diabetic complication pathway in 8 day differentiated human SGBS cells assessed as downregulation of AGE-RAGE signalling genes at 25 uM incubated for 8 days by Illumina sequencing method. Format: functional, cell-based. The essentials:
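SGBS cells were differentiated 4 days in Quickdiff supplemented with compound:BSA or rosiglitazone, then 4 days in 3FC. Total RNA was extracted, and strand-specific TruSeq libraries were sequenced on NextSeq 500 (2×75 bp paired-end). Reads were aligned to hg19 with Tophat/Bowtie and counted as RPKM by Cufflinks. Values are log2 fold over day 0 cells, grouped into KEGG gene sets (n = 2-4).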

The test system of the next assay is COS-1. The assay can be described thus: Agonist activity at recombinant full length human PPARalpha/gamma/RXRalpha expressed in African green monkey COS-1 cells assessed as induction of PLIN1 driven luciferase reporter activity at 25 uM incubated for 18 hrs by dual luciferase reporter gene assay. The conditions noted are these: filed as agonist. It is filed as cell-based. The method in brief:
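COS-1 cells were kept in DMEM/10% FBS at 37 °C, 5% CO2, and seeded at 7×10^4 per well. After 24 h they were lipofected with full-length PPAR and RXR expression plasmids, a PLIN1- or CPT1A-driven luciferase reporter and pRL-CMV Renilla control. Compound in DMSO (final 0.1%) was added 5 h later. After 18 h, cells were lysed for Dual-Luciferase readout. Three biological replicates were run in quadruplicate.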

As to `CCCCC/C=C/C(=O)CCCCCCCC(=O)O`, the result (in assay [1]; in assay [3]; in assay [4]; in the assay on SGBS [5]; with SGBS [6]) was Active. Also, in assay [2], the outcome was inactive.

For `CCCCCCCC(=O)/C=C/CCCCCC(=O)O`, the outcome (in assay [1]; with COS-1; in assay [3]; with SGBS [5]; with SGBS [6]) was Active. In addition, the result in assay [2] was inactive.
